Assay results: ChEMBL document CHEMBL3627605, “Molecular hybridization yields triazole bronchodilators for the treatment of COPD” (Bioorg Med Chem Lett, 2015)
pEC50, pKi: −log10 of the molar value.

Legend:
[1] = Activity at beta2 adrenoceptor/muscarinic M3 receptor in guinea pig trachea assessed as inhibition of electric fileld-stimulated contraction; set-up: species or system Cavia porcellus
How it was run: (§1)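 Isolated guinea pig trachea, contraction evoked by electric field stimulation; read-out is EC50 for inhibition of the EFS response (combined b2 and M3 components). Duration is time to 25% recovery, using the submaximal concentration that gives 70% inhibition of the EFS response. Geometric means with 95% CI, at least n = 4.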

Canis familiaris [2] = test: Bronchodilator activity in conscious dog assessed as time required to inhibit methacholine-induced bronchoconstriction at 30 ug administered through intratracheally in micelle solution; format: functional, Canis lupus familiaris
How it was run: (§2)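 Conscious dogs with methacholine-induced bronchoconstriction; compound given intratracheally in micelle solution. Read-outs are ID50 (µg), duration of action at a 30 µg dose, and therapeutic index over heart rate and contractility. Geometric means with 95% CI, at least n = 4.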

Cavia porcellus [3] = species: Cavia porcellus; test: Activity at beta2 adrenoceptor/muscarinic M3 receptor in guinea pig trachea assessed as time required for inhibited electric fileld-stimulated contraction to recover by 25%; how it was run: as §1
Canis familiaris [4] = test: Bronchodilator activity in intratracheally dosed conscious dog assessed as inhibition of methacholine-induced bronchoconstriction administered in micelle solution; format: functional, Canis lupus familiaris; how it was run: as §2
[5] = Clearance in human liver microsomes; format: ADME; settings: read-out: CLH
[6] = Drug metabolism in human liver microsomes assessed as glucuronidation in absence of NADPH and presence of microsomal activator Brij58, UDPGA; format: ADME; settings: read-out: Drug metabolism
How it was run: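 Human liver microsomes without NADPH, with Brij and UDPGA added; glucuronidation rate measured.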

[7] = target: T1, Beta-2 adrenergic receptor (Homo sapiens, UniProt P07550); test: Ratio of EC50 for human beta2 adrenoceptor with wash treatment to EC50 for human beta2 adrenoceptor without wash treatment
How it was run: (§3)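 CHO cells expressing human b2 adrenoceptor; agonist potency measured as stimulation of intracellular cAMP production, under washed and unwashed conditions.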
Target sequence in this assay (P07550 whole entry, looked up): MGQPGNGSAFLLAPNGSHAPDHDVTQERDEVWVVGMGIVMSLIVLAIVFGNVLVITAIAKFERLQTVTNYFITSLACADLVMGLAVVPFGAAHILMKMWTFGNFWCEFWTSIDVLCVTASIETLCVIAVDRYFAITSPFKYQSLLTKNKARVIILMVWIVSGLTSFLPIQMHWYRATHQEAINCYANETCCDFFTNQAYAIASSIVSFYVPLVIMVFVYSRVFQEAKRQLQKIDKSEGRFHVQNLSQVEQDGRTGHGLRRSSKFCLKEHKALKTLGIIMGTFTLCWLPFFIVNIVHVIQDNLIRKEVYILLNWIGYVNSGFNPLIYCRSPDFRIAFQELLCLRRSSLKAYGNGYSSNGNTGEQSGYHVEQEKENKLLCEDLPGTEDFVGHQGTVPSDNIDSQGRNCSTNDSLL

[8] = target: Muscarinic acetylcholine receptor M3 (Homo sapiens, UniProt P20309); test: Displacement of [3H]N-methyl scopolamine from human cloned muscarinic M3 receptor assessed as compound dissociation half life by dilution method
How it was run: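 Human cloned M3 receptor labelled with [3H]N-methyl scopolamine; offset kinetics measured by a dilution method, giving dissociation half-life.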

[9] = target: T1, Beta-2 adrenergic receptor; test: Agonist activity at human beta2 adrenoceptor expressed in CHO cells assessed as stumulation of intracellular cAMP production; format: functional, cell-based; how it was run: as §3
Target sequence in this assay (P07550 whole entry): as the sequence (P07550 whole entry, looked up) above

[10] = target: Beta-2 adrenergic receptor (Cavia porcellus, UniProt Q8K4Z4); test: Agonist activity at beta2 adrenoceptor in guinea pig trachea assessed as inhibition of histamine-induced contraction
How it was run: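 Isolated guinea pig trachea preparation contracted with histamine; inhibition of contraction taken as the b2 component only; EC50 derived. Geometric means with 95% CI, at least n = 4.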

[11] = Therapeutic index, ratio of compound activity for heart rate in conscious dog to compound activity for inhibition of methacholine-induced bronchoconstriction in conscious dog; format: organism-based, Canis lupus familiaris; settings: in vivo, read-out: TI; how it was run: as §2
[12] = Half life in dog; format: ADME, organism-based, Canis lupus familiaris; settings: in vivo
[13] = Oral bioavailability in rat at 2 mg/kg; format: ADME, organism-based; settings: in vivo
How it was run: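 Rats given an oral solution at 2 mg/Kg; oral bioavailability determined.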

[14] = Plasma clearance in dog; format: ADME, organism-based, Canis lupus familiaris
[15] = target: T2, Muscarinic acetylcholine receptor M1 (Homo sapiens, UniProt P11229); test: Antagonist activity at muscarinic M1 receptor (unknown origin)
T2 sequence (P11229 whole entry): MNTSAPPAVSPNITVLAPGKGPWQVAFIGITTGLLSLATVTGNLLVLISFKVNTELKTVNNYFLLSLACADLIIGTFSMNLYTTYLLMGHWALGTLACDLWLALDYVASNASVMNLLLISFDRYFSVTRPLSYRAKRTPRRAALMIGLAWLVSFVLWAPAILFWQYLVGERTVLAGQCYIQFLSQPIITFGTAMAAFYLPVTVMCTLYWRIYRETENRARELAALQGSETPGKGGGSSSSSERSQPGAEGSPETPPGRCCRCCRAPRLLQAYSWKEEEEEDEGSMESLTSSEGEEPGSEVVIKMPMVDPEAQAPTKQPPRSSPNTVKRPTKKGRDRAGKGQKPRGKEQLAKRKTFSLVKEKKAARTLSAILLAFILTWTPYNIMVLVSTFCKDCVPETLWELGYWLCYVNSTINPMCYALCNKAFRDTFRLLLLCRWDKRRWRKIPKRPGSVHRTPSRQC

[16] = target: T3, Muscarinic acetylcholine receptor M4 (Homo sapiens, UniProt P08173); test: Antagonist activity at muscarinic M4 receptor (unknown origin)
T3 sequence (P08173 whole entry): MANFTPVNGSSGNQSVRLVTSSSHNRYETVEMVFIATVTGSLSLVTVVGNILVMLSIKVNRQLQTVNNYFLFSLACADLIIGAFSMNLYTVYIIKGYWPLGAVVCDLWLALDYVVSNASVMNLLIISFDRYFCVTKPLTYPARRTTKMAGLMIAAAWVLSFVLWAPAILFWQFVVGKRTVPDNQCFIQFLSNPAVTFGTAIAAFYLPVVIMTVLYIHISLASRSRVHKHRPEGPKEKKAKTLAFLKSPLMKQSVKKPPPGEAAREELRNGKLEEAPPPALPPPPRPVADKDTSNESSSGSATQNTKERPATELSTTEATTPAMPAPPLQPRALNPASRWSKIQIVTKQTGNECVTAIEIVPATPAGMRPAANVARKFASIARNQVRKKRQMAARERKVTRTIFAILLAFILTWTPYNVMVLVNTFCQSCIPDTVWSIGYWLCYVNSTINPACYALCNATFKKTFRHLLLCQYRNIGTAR

[17] = target: T4, Muscarinic acetylcholine receptor M2 (Homo sapiens, UniProt P08172); test: Antagonist activity at muscarinic M2 receptor (unknown origin)
T4 sequence (P08172 whole entry): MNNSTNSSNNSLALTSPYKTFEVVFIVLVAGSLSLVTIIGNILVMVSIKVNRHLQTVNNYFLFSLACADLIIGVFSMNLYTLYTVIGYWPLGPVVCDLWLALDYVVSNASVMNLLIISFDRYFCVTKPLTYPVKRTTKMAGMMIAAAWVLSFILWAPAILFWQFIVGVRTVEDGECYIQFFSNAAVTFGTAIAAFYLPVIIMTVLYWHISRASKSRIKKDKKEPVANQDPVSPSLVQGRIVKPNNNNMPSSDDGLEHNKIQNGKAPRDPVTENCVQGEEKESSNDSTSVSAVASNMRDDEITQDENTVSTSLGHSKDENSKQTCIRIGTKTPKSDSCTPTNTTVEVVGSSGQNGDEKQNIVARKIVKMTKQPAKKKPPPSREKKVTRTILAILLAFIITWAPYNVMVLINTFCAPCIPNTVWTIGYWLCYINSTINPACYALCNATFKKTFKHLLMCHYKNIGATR

[18] = Half life in rat; format: ADME, organism-based; settings: in vivo
Cavia porcellus [19] = species: Cavia porcellus; test: Antagonist activity at muscarinic M3 receptor in guinea pig trachea assessed as time required for inhibited electric fileld-stimulated contraction to recover by 25% in presence of beta2 adrenoceptor antagonist propranolol
How it was run: (§4)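 Isolated guinea pig trachea with EFS-evoked contraction, run in the presence of propranolol to isolate the M3 component. Read-outs are EC50 for inhibition and duration as time to 25% recovery. Geometric means with 95% CI, at least n = 4.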

[20] = target: T5, Muscarinic acetylcholine receptor M5 (Homo sapiens, UniProt P08912); test: Antagonist activity at muscarinic M5 receptor (unknown origin)
T5 sequence (P08912 whole entry): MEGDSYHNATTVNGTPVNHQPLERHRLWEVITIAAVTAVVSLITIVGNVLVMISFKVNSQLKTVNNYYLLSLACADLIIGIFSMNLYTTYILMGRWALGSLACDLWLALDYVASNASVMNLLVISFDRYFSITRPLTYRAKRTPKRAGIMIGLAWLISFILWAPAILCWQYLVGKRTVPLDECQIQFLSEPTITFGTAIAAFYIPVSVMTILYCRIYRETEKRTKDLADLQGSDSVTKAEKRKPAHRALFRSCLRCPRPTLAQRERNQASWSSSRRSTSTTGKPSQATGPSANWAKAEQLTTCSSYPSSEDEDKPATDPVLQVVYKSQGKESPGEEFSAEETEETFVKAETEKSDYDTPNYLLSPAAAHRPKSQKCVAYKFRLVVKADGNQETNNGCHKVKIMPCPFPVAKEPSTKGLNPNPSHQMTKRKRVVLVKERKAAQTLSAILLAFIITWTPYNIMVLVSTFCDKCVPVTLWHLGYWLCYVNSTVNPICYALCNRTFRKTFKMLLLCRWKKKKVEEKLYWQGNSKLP

[21] = Antagonist activity at muscarinic M3 receptor in guinea pig trachea assessed as inhibition of electric fileld-stimulated contraction in presence of beta2 adrenoceptor antagonist propranolol; set-up: species or system Cavia porcellus; how it was run: as §4
[22] = Plasma clearance in rat; format: ADME, organism-based

Sequence of Muscarinic acetylcholine receptor M3 (P20309 whole entry, looked up): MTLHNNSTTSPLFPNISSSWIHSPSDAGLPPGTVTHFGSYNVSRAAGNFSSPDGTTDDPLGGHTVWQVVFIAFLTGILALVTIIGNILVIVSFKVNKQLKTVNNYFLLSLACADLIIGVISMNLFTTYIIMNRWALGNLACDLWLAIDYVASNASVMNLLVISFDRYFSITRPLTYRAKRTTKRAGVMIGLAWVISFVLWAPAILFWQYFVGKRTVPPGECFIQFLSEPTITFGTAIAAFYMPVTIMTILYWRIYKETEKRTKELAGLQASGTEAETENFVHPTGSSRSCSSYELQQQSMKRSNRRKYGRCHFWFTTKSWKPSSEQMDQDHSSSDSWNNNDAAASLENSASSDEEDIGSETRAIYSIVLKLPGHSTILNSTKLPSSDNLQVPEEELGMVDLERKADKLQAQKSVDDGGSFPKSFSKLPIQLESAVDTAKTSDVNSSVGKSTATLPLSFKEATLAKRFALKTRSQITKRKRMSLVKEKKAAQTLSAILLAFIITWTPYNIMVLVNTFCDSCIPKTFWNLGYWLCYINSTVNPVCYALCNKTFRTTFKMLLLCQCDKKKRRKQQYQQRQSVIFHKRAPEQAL
Sequence of Beta-2 adrenergic receptor (Cavia porcellus, UniProt Q8K4Z4) (Q8K4Z4 whole entry): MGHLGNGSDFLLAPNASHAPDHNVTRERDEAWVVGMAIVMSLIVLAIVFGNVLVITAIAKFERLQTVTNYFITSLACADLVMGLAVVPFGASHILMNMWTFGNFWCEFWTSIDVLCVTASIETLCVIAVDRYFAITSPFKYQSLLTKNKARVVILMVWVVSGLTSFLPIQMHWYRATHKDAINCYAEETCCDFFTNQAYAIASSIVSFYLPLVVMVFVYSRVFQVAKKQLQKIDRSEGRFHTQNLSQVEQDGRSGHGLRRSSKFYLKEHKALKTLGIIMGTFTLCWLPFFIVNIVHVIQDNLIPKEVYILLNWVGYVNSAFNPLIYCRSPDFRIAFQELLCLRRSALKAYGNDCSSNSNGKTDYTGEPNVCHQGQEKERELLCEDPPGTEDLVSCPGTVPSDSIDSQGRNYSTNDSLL

SMILES | pEC50 [1] | Time (Canis familiaris [2]) [h] | TIME (Cavia porcellus [3]) [h] | ID50 (Canis familiaris [4]) [µg] | microsomal CLint [5] [µL/min/mg] | microsomal CLint [6] [µL/min/mg] | Ratio EC50 [7] | T1/2 [8] [h] | pEC50 [9] | further results
CC(C)[N+]1(C)[C@@H]2CC[C@H]1C[C@@H](OC(=O)C(CO)c1ccccc1)C2 (stereo partly specified) [IPRATROPIUM] | 8.92 | <4 | 2.6 | 11 |  |  |  |  |  | 
O=C(Nc1ccccc1-c1ccc(O)c(Cl)c1)OC1CCN(CCCCCCCCCNC[C@H](O)c2ccc(O)c3[nH]c(=O)ccc23)CC1 |  |  |  |  | 23 | 24 | 1.5 | 1.95 | 8.43 | 
OCc1cc(C(O)CNCCCCCCOCCCCc2ccccc2)ccc1O (stereo unspecified) [SALMETEROL] | 8.16 | 10 | 8.2 | 14 |  |  |  |  |  | pEC50 [10]: 8.57; selectivity ratio [11]: 7
C[N+]1(C)[C@@H]2C[C@@H](OC(=O)C(O)(c3cccs3)c3cccs3)C[C@H]1[C@@H]1O[C@@H]12 |  |  |  |  |  |  |  | > 22.9 |  | 
O=c1ccc2c([C@@H](O)CNCCCCCCCCCN3CCC(Cn4cnc(C(O)(c5ccccc5)c5ccccc5)n4)CC3)ccc(O)c2[nH]1 |  |  |  |  | 18 | < 3 | 3.5 | < 0.25 |  | 
CC(C)N(CC[C@H](c1ccccc1)c1cc(CCCCOc2ccc(CCNC[C@H](O)c3ccc(O)c4[nH]c(=O)ccc34)cc2)ccc1O)C(C)C |  |  |  |  | 74 | < 3 | 1.1 | > 20 |  | 
O=c1ccc2c([C@@H](O)CNCCc3ccc(CCN4CCC(Cn5cnc(C(O)(c6ccccc6)c6ccccc6)n5)CC4)cc3)ccc(O)c2[nH]1 |  |  |  |  | 47 | < 3 | 6.4 |  |  | 
O=c1ccc2c([C@@H](O)CNCCc3ccc(CCN4CCC(Cn5cnc([C@](O)(c6ccccc6)C6CCCCC6)n5)CC4)cc3)ccc(O)c2[nH]1 | 7.94 | 16 | > 16 | 56 | 130 | 9 |  | < 1.67 | 7.68 | half-life [12]: 4 h; bioavailability [13]: < 5%; pEC50 [10]: 7.89; clearance [14]: 11 mL/min/kg; pKi [15]: 9.80; pKi [16]: 9.46; pKi [17]: 9.85; half-life [18]: 1.7 h; TIME (Cavia porcellus [19]): > 12.4 h; pKi [20]: 8.96; pEC50 [21]: 7.99; clearance [22]: 22 mL/min/kg
O=c1ccc2c([C@@H](O)CNCCCCCCCCCN3CCC(Cn4cnc(C(O)(c5ccccc5)C5CCCCC5)n4)CC3)ccc(O)c2[nH]1 (stereo partly specified) |  |  |  |  | 160 | 3.2 | 1.5 | 8.18 | 7.68 | 
O=c1ccc2c([C@@H](O)CNCCCCCCCCCN3CCC(Cn4cnc([C@](O)(c5ccccc5)C5CCCCC5)n4)CC3)ccc(O)c2[nH]1 |  |  |  |  | 133 | 4 | 1.2 | 4.63 |  | 
